Assay results: ChEMBL document CHEMBL3421612, “Identification of an anti-inflammatory derivative with anti-cancer potential: The impact of each of its structural components on inflammatory responses in macrophages and bladder cancer cells” (2015)
The source made the active and inactive calls. The calls are words filed in the database; no cut-off is given here.

How the values were obtained:
[1] = test system: MB49-I; test: (§1) Antiinflammatory activity against mouse MB49-I cells assessed as inhibition of IFN-gamma/TNFalpha-NO production pretreated at 10 uM after 24 hrs by Griess reaction relative to vehicle treated control; assay type: functional
Procedure, shortened: (§2)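 Cells seeded at 25 × 10³ per well, pretreated 3 h with test agents, washed twice with 10% FBS RPMI-1640, then stimulated 24 h with IFNγ plus TNFα. NO was quantified as nitrite using the Griess reaction (sulfanilic acid diazotization coupled to N-(1-naphthyl)ethylenediamine), absorbance at 548 nm, compared with cytokine-only control cells.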

[2] = test system: MB49-I; test: (§3) Antiinflammatory activity against mouse MB49-I cells assessed as inhibition of IFN-gamma/TNFalpha-NO production pretreated at 50 uM after 24 hrs by Griess reaction relative to vehicle treated control; assay type: functional; procedure, shortened: as §2
[3] = test system: THP-1; test: Reduction in IFN-gamma-induced STAT1 phosphorylation in human THP1 cells assessed as fold decrease at 10 uM after 30 mins by densitometric analysis relative to vehicle treated control; assay type: functional; conditions: THP-1, 0.5 h
Procedure, shortened: (§4)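 PMA-differentiated THP1 macrophages at 750 × 10³ cells/mL were pretreated 30 min with DMSO or compound at 10 or 50 μM, washed, then harvested immediately or after 30 min of 50 U/mL IFNγ (pSTAT1) or 25 ng/mL IL6 (pSTAT3). Lysates were run on reducing SDS-PAGE and immunoblotted for pSTAT1/pSTAT3, with blots reprobed for total STAT; phosphorylation was expressed as fold induction.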

[4] = Reduction in IFN-gamma-induced CD40 expression in human THP1 cells assessed as fold decrease pretreated at 25 uM after 48 hrs by flow cytometry relative to vehicle treated control; assay type: functional, cell-based; conditions: THP-1
Procedure, shortened: (§5)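 PMA-differentiated GFP-THP1 macrophages at 750 × 10⁴ cells/mL were pretreated 3 h with DMSO or compound, then left untreated or stimulated 48 h with 50 U/mL IFNγ. Surface CD40 and MHC-II were quantified by flow cytometry as fold change versus resting cells.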

[5] = as §1; assay type: functional; procedure, shortened: as §2
[6] = test system: J774.A1; test: Reduction in IFN-gamma/TNFalpha-induced NO production in mouse J774A.1 cells pretreated at 10 uM measured for 24 hrs by Griess reaction relative to vehicle treated control; assay type: functional; procedure, shortened: as §2
[7] = test system: THP-1; test: Reduction in IFN-gamma-induced STAT1 phosphorylation in human THP1 cells assessed as fold decrease at 50 uM after 30 mins by densitometric analysis relative to vehicle treated control; assay type: functional; conditions: THP-1, 0.5 h; procedure, shortened: as §4
[8] = test system: J774.A1; test: Reduction in IFN-gamma/TNFalpha-induced NO production in mouse J774A.1 cells pretreated at 50 uM measured for 24 hrs by Griess reaction relative to vehicle treated control; assay type: functional; procedure, shortened: as §2
[9] = test system: THP-1; test: Reduction in IL6-induced STAT3 phosphorylation in human THP1 cells assessed as fold decrease at 10 uM after 30 mins by densitometric analysis relative to vehicle treated control; assay type: functional; conditions: THP-1, 0.5 h; procedure, shortened: as §4
[10] = test system: MB49-I; test: (§6) Antiproliferative activity against mouse MB49-I cells assessed as induction of IFN-gamma/TNFalpha-induced loss of cell viability at 50 uM after 24 hrs by MTT assay relative to control; assay type: functional
Procedure, shortened: (§7)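 MB49-I cells plated at 5 × 10³ per well and cultured 24 h. Pretreated 3 h with DMSO or compound at 0–50 μM, then incubated 24 h with or without IFNγ plus TNFα. MTT added for 3 h, solubilized overnight in 10% SDS/10 mM HCl, and absorbance read at 580 nm.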

[11] = as §3; assay type: functional; procedure, shortened: as §2
[12] = test system: MB49-I; test: (§8) Antiproliferative activity against mouse MB49-I cells assessed as induction of IFN-gamma/TNFalpha-induced loss of cell viability at 37.5 uM after 24 hrs by MTT assay relative to control; assay type: functional; procedure, shortened: as §7
[13] = Reduction in IFN-gamma-induced MHC2 expression in human THP1 cells assessed as fold decrease pretreated at 25 uM after 48 hrs by flow cytometry relative to vehicle treated control; assay type: functional, cell-based; conditions: THP-1; procedure, shortened: as §5
[14] = test system: MB49-I; test: (§9) Antiproliferative activity against mouse MB49-I cells assessed as induction of IFN-gamma/TNFalpha-induced loss of cell viability at 25 uM after 24 hrs by MTT assay relative to control; assay type: functional; procedure, shortened: as §7
[15] = test system: THP-1; test: Reduction in IL6-induced STAT3 phosphorylation in human THP1 cells assessed as fold decrease at 50 uM after 30 mins by densitometric analysis relative to vehicle treated control; assay type: functional; conditions: THP-1, 0.5 h; procedure, shortened: as §4
[16] = test system: MB49-I; test: Antiproliferative activity against mouse MB49-I cells assessed as induction of IFN-gamma/TNFalpha-induced loss of cell viability at 10 uM after 24 hrs by MTT assay relative to control; assay type: functional, cell-based; procedure, shortened: as §7
[17] = Reduction in IFN-gamma-induced MHC2 expression in human THP1 cells assessed as fold decrease pretreated at 10 uM after 48 hrs by flow cytometry relative to vehicle treated control; assay type: functional, cell-based; conditions: THP-1; procedure, shortened: as §5
[18] = as §6; assay type: functional; procedure, shortened: as §7
[19] = as §8; assay type: functional; procedure, shortened: as §7
[20] = as §9; assay type: functional; procedure, shortened: as §7
[21] = Reduction in IFN-gamma-induced CD40 expression in human THP1 cells assessed as fold decrease pretreated at 10 uM after 48 hrs by flow cytometry relative to vehicle treated control; assay type: functional, cell-based; conditions: THP-1; procedure, shortened: as §5

CC(C)(C)OC(=O)NNC(=O)c1ccccc1
Activity [1]: inactive
Activity [2]: inactive

O=C1C=CC(=O)O1
inhibition [1]: inactive
inhibition [2]: inactive

O=C(O)/C=C\C(=O)Nc1ccccc1
inhibition [1]: inactive
inhibition [2]: inactive

NNC(=O)c1ccc(N2C(=O)C=CC2=O)cc1
inhibition at 10 µM [3]: 16%
inhibition [4]: 43%
inhibition at 10 µM [5]: 21%
inhibition at 10 µM [6]: 24%
inhibition at 50 µM [7]: 66%
inhibition at 50 µM [8]: 69%
inhibition at 10 µM [9]: 15%
inhibition [10]: inactive
inhibition at 50 µM [11]: 72%
inhibition [12]: inactive
inhibition [13]: 23%
inhibition [14]: inactive
inhibition at 50 µM [15]: 38%
Activity [16]: inactive

O=C1C=CC(=O)N1c1ccccc1
inhibition [1]: inactive
inhibition [2]: inactive

Nc1ccc(C(=O)O)cc1
inhibition [1]: inactive
inhibition [2]: inactive

CC(C)(C)OC(=O)NNC(=O)c1ccc(N2C(=O)C=CC2=O)cc1
inhibition at 10 µM [3]: 38%
inhibition at 10 µM [5]: 40%
inhibition at 10 µM [6]: 46%
inhibition at 50 µM [7]: 71%
inhibition [17]: 49%
inhibition at 50 µM [8]: 91%
inhibition at 10 µM [9]: 64%
inhibition at 50 µM [18]: 50%
inhibition at 50 µM [11]: 81%
inhibition at 37.5 µM [19]: 45%
inhibition at 25 µM [20]: 19%
inhibition at 50 µM [15]: 85%
inhibition [21]: 87%
Activity [16]: inactive

O=C(O)/C=C\C(=O)Nc1ccc(C(=O)O)cc1
inhibition [1]: inactive
inhibition [2]: inactive

O=C(O)c1ccc(N2C(=O)C=CC2=O)cc1
inhibition [1]: inactive
inhibition [2]: inactive
